Data from ChEMBL document CHEMBL1140077, “Lipid-lowering (hetero)aromatic tetrahydro-1,4-oxazine derivatives with antioxidant and squalene synthase inhibitory activity” (J Med Chem, 2008).

Tests used:
Liver microsomes = experiment: Inhibition of lipid peroxidation in heat-inactivated rat liver microsomes after 45 mins; assay type: functional, Microsome
In short: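 Heat-inactivated liver microsomes from untreated rats (2.5 mg protein/mL) with 0.2 mM ascorbate in Tris-HCl/KCl (50/150 mM, pH 7.4), compound 10 µM-1 mM in DMSO; started with FeSO4 (10 µM), 37 °C 45 min. TBAR read at 535 vs 600 nm; duplicates; IC50 as mean concentration giving 50% inhibition of peroxidation.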

Rattus norvegicus [1] = experiment: Decrease in triglyceride level in Fischer 344 rat plasma at 56 umol/kg, ip after 24 hrs; assay type: functional; set-up: scale not given: the % may be the effect or the level left
In short: (§1)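 Male Fischer-344 rats (180-220 g) made hyperlipidemic with Triton WR 1339 (200 mg/kg ip, aqueous); 1 h later compound (56 µmol/kg) in saline or saline alone given ip. Aortic blood taken at 24 h; plasma total cholesterol, LDL-C and triglycerides measured with kits in duplicate; mean of 8-10 rats per compound.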

Rattus norvegicus [2] = experiment: Decrease in LDL-cholesterol level in Fischer 344 rat plasma at 56 umol/kg, ip after 24 hrs; assay type: functional; set-up: scale not given: the % may be the effect or the level left; in short: as §1
Squalene synthase = target: T1, Squalene synthase (Rattus norvegicus, UniProt Q02769); experiment: Inhibition of squalene synthase in rat liver microsome measured by conversion of [3H]FPP to squalene; assay type: microsomes
T1 sequence (Q02769 whole entry): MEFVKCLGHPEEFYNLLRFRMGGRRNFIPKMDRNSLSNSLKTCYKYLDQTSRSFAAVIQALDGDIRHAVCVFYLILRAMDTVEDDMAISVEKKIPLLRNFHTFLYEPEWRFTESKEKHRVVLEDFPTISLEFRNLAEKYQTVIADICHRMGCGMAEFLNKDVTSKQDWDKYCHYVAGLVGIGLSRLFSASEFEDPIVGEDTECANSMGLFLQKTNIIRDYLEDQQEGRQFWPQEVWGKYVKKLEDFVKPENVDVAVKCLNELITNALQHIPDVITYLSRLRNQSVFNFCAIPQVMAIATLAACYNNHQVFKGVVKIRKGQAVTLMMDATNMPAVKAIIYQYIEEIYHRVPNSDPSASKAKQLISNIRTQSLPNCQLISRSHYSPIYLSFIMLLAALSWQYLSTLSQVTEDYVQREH
In short: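 Rat liver microsomes (18 µg protein/mL) in 50 mM phosphate pH 7.4 with 10 mM MgCl2, 0.5 mM NADPH, compound in ethanol; preincubated 10 min 37 °C, started with [3H]FPP (0.5 µM), 10 min 37 °C. Stopped with ethanolic KOH, 65 °C 30 min, petroleum ether extract counted by scintillation; triplicates, IC50 from mean.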

Rattus norvegicus [3] = experiment: Decrease in total cholesterol level in Fischer 344 rat plasma at 56 umol/kg, ip after 24 hrs; assay type: functional; set-up: scale not given: the % may be the effect or the level left; in short: as §1

| IC50 (Liver microsomes) | IC50 (Squalene synthase) | Structure (SMILES) | Activity (Rattus norvegicus [1]) | Activity (Rattus norvegicus [2]) | Activity (Rattus norvegicus [3]) |
| --- | --- | --- | --- | --- | --- |
| 164 µM | 7 µM | OC1(c2ccc(-c3ccc(Br)s3)cc2)CN2CCCCC2CO1 (stereo not given) | 37% | 35% | 36% |
| 174 µM | 7 µM | OC1(c2ccc(-c3cccs3)cc2)CN2CCCCC2CO1 (stereo not given) | 29% | 46% | 43% |
| 330 µM | 23 µM | CN1CCOC(O)(c2ccc(-c3ccc(F)cc3)cc2)C1 (stereo not given) | 18% | 36% | 23% |
| 87 µM | 5 µM | CN1CCOC(O)(c2ccc(-c3cccs3)cc2)C1 (stereo not given) | 38% | 61% | 48% |
| 180 µM | 9 µM | CN1CC(O)(c2ccc(-c3ccc(Cl)cc3)cc2)OC2CCCCC21 (stereo not given) | 41% | 29% | 11% |
| 51 µM | 13 µM | CN1CCOC(O)(c2ccc(-c3ccc(Br)s3)cc2)C1 (stereo not given) | 35% | 26% | 43% |
| 202 µM | 6 µM | CN1CC(O)(c2ccc(-c3nc4ccccc4s3)cc2)OC2CCCCC21 (stereo not given) | 0% | 24% | 0% |
| 162 µM | 10 µM | OC1(c2ccc(-c3ccc(F)cc3)cc2)CN2CCCCC2CO1 (stereo not given) | 95% | 11% | 27% |
| 187 µM | 5 µM | OC1(c2ccc(-c3nc4ccccc4s3)cc2)CN2CCCCC2CO1 (stereo not given) | 46% | 41% | 55% |
| 220 µM | 6 µM | CN1CCOC(O)(c2ccc(-c3ccc(Br)cc3)cc2)C1 (stereo not given) | 51% | 36% | 47% |
| 200 µM | 4 µM | CN1CC(O)(c2ccc(-c3ccc(Br)cc3)cc2)OC2CCCCC21 (stereo not given) | 7% | 53% | 23% |
| 178 µM | 15 µM | OC1(c2ccc(-c3ccc(Cl)cc3)cc2)CN2CCCCC2CO1 (stereo not given) | 52% | 35% | 44% |
| 390 µM | 10 µM | OC1(c2ccc(-c3ccccc3F)cc2)CN2CCCCC2CO1 (stereo not given) | 15% | 11% | 5% |
| 113 µM | 2 µM | CN1CCOC(O)(c2ccc(-c3nc4ccccc4s3)cc2)C1 (stereo not given) | 44% | 53% | 46% |
| 139 µM | 3 µM | OC1(c2ccc(-c3ccc(Br)cc3)cc2)CN2CCCCC2CO1 (stereo not given) | 17% | 6% | 17% |
| 450 µM | 36 µM | CN1CC(O)(c2ccc(-c3ccccc3)cc2)OC2CCCCC21 (stereo not given) | 49% | 51% | 54% |

| Structure (SMILES) | IC50 (Liver microsomes) | IC50 (Squalene synthase) | Activity (Rattus norvegicus [1]) | Activity (Rattus norvegicus [2]) | Activity (Rattus norvegicus [3]) |
| --- | --- | --- | --- | --- | --- |
| CN1CC(O)(c2ccc(-c3ccc(F)cc3)cc2)OC2CCCCC21 (stereo not given) | 420 µM | 28 µM | 94% | 33% | 41% |
| CN1CCOC(O)(c2ccc(-c3ccc(Cl)cc3)cc2)C1 (stereo not given) | 111 µM | 9 µM | 70% | 57% | 63% |
| CN1CC(O)(c2ccc(-c3ccccc3F)cc2)OC2CCCCC21 (stereo not given) | 490 µM | 42 µM | 25% | 47% | 18% |
| CN1CCOC(O)(c2ccc(-c3ccccc3F)cc2)C1 (stereo not given) | 182 µM | 40 µM | 64% | 82% | 67% |
| CN1CC(O)(c2ccc(-c3cccs3)cc2)OC2CCCCC21 (stereo not given) | 20 µM | 10 µM | 47% | 46% | 45% |
| CN1CC(O)(c2ccc(-c3ccc(Br)s3)cc2)OC2CCCCC21 (stereo not given) | 160 µM | 1 µM | 26% | 45% | 35% |
